ChEMBL document CHEMBL1147801, “NK1 antagonists based on seven membered lactam scaffolds” (Bioorg Med Chem Lett, 2006)

How the values were obtained:
[1] = target: Voltage-gated inwardly rectifying potassium channel KCNH2 (Homo sapiens, UniProt Q12809); test: Displacement of labeled MK-499 from cloned hERG channel expressed in HEK cells; type: cell-based, HEK293
[2] = Clearance in rat; type: ADME, organism-based; settings: in vivo
[3] = Half life in rat; type: ADME, organism-based; settings: in vivo
Gerbil, jird [4] = test: Inhibition of GR-73632-induced foot tapping in po dosed gerbil after 1 hr; type: functional; settings: Meriones, read-out: ID50 (the source's name)
In short: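 Gerbils dosed orally 1 h before central challenge with the NK1 agonist GR73632, with foot-tapping scored. […] Plasma drug level at 1 h measured by LC–MS/MS after protein precipitation.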

Substance-P receptor = Substance-P receptor (Homo sapiens, UniProt P25103); test: Displacement of [125I] labeled substance P from human cloned NK1 receptor expressed in CHO cells; type: cell-based
In short: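 Radioligand displacement assay: [¹²⁵I]-labelled substance P bound to cloned human NK1 receptor expressed in CHO cells, measured as the concentration giving IC50; mean ± SD of three determinations.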

Gerbil, jird [5] = test: Inhibition of GR-73632-induced foot tapping in gerbil at 3 mg/kg, po after 1 hr; type: functional, Meriones; set-up: Activity: scale not given: the % may be the effect or the level left; settings: for Activity: dose 3 mg/kg; for ED50: Meriones, 1 h, read-out: ID50 (the source's name)
In short: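 Gerbils dosed orally 1 h before central challenge with the NK1 agonist GR73632, with foot-tapping scored. Plasma drug level at 1 h measured by LC–MS/MS after protein precipitation.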

Sequence of Voltage-gated inwardly rectifying potassium channel KCNH2 (Q12809 whole entry): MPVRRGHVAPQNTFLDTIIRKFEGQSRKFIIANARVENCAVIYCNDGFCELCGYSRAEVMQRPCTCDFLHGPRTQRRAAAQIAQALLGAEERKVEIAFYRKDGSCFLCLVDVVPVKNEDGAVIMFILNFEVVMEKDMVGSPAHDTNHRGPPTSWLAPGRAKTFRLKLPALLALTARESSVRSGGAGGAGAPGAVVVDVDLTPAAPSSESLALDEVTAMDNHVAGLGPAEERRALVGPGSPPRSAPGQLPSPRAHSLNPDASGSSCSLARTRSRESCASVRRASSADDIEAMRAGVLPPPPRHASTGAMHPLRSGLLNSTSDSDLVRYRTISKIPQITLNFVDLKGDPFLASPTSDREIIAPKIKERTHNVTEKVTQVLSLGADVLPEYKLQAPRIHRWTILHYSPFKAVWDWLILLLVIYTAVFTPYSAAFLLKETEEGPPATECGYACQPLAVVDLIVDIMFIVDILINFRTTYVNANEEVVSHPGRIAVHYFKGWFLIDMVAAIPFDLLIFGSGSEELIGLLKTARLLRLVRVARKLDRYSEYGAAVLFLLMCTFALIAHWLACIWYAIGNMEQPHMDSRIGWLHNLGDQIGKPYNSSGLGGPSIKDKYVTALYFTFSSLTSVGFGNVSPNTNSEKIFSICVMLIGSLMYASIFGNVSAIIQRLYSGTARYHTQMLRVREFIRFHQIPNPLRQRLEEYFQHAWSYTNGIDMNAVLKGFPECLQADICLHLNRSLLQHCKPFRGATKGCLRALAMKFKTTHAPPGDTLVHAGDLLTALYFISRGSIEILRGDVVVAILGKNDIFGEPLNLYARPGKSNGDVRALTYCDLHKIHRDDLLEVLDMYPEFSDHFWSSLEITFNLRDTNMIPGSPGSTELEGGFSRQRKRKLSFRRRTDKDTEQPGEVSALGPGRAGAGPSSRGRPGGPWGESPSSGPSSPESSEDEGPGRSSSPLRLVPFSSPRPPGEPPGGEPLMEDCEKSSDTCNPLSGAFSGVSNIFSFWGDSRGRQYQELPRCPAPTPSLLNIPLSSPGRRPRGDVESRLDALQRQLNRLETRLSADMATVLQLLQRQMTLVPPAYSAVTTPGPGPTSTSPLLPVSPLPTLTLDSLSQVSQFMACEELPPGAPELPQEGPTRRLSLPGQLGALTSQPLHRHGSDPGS
Sequence of Substance-P receptor (P25103 whole entry): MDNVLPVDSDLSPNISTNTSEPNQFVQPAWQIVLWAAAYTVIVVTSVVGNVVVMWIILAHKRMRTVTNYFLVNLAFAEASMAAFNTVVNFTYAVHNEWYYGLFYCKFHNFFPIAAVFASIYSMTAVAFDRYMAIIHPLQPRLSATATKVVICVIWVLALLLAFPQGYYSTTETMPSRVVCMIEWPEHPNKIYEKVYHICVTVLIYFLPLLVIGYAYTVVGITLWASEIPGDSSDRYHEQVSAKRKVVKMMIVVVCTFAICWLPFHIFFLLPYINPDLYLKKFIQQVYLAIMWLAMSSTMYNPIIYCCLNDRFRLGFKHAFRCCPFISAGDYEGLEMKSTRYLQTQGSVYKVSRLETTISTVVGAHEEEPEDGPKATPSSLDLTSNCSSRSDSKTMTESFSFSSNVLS

SMILES	Ki [1] [µM]	IC50 (Substance-P receptor) [nM]	Activity (Gerbil, jird [5]) [%]	other results
C[C@@H](O[C@H]1CCC(=O)N(C)[C@@H](C)[C@@H]1c1ccc(F)cc1)c1cc(C(F)(F)F)cc(C(F)(F)F)c1	6.7			
C[C@@H](O[C@H]1CCC(=O)NC[C@@H]1c1ccc(F)cc1)c1cc(C(F)(F)F)cc(C(F)(F)F)c1	> 9	0.14		clearance [2]: 33 mL/min/kg; half-life [3]: 336 min; ED50 (Gerbil, jird [4]): 1.06 mg/kg
C[C@@H]1C[C@H](O[C@H](C)c2cc(C(F)(F)F)cc(C(F)(F)F)c2)[C@@H](c2ccc(F)cc2)CN(C)C1=O			5	
C[C@@H]1NC(=O)CC[C@H](O[C@H](C)c2cc(C(F)(F)F)cc(C(F)(F)F)c2)[C@H]1c1ccc(F)cc1	> 9			
C[C@@H](O[C@H]1CCn2ccnc2C[C@@H]1c1ccc(F)cc1)c1cc(C(F)(F)F)cc(C(F)(F)F)c1	1.4		0	
C[C@@H](O[C@H]1CCN(C)C(=O)C[C@@H]1c1ccc(F)cc1)c1cc(C(F)(F)F)cc(C(F)(F)F)c1	> 9	0.53		
C[C@@H]1C[C@H](O[C@H](C)c2cc(C(F)(F)F)cc(C(F)(F)F)c2)[C@@H](c2ccc(F)cc2)CNC1=O	2.4	0.23		
C[C@@H]1C[C@H](O[C@H](C)c2cc(C(F)(F)F)cc(C(F)(F)F)c2)[C@@H](c2ccc(F)cc2)CC(=O)N1		0.41	64	
C[C@@H](O[C@H]1CCC(=O)N(C)C[C@@H]1c1ccc(F)cc1)c1cc(C(F)(F)F)cc(C(F)(F)F)c1		0.12		ED50 (Gerbil, jird [5]): 0.64 mg/kg
C[C@@H](O[C@H]1CCc2nccn2C[C@@H]1c1ccc(F)cc1)c1cc(C(F)(F)F)cc(C(F)(F)F)c1		0.28	4	
C[C@@H]1C[C@H](O[C@H](C)c2cc(C(F)(F)F)cc(C(F)(F)F)c2)[C@@H](c2ccc(F)cc2)CC(=O)N1C	> 9	0.49	8	
C[C@@H](O[C@H]1CCn2c(O)nnc2C[C@@H]1c1ccc(F)cc1)c1cc(C(F)(F)F)cc(C(F)(F)F)c1	> 9	0.22		ED50 (Gerbil, jird [5]): 0.8 mg/kg
C[C@@H](O[C@H]1CCNC(=O)C[C@@H]1c1ccc(F)cc1)c1cc(C(F)(F)F)cc(C(F)(F)F)c1	> 9	0.64	0	
